In publication PMC6253716 (Chemical Science, 2018):
Where two headings read alike, the source gives them in different places.

How the values were obtained:
[1] = test system: pRSK in HCT116 cells; test: Quantification of pRSK by MSD, HCT116; format: cell-based; details: for IC50: Homo sapiens, read-out: Pharmacodynamic IC50 (pRSK)
How it was run: (§1)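 Lysis was 20 min at RT. Lysate was captured 3 h at RT on anti-pRSK-coated MSD plates, detected with sulfo-tag anti-RSK antibody for 1 h, and read electrochemiluminescently. IC50 came from a sigmoidal dose–response fit.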

[2] = test system: ERK1/2; test: In-lysate ERK1/2 pull down in competition with SCH-TCO; format: binding; details: cell lysates
[3] = test system: HCT116 KRAS mutant colorectal cells; test: Cell proliferation assay; format: cell-based; details: Homo sapiens, HCT-116, 96 h, read-out: Anti-proliferative IC50 HCT116
How it was run: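 Cells were kept in DMEM + 10% FBS at 37 °C, 5% CO2. 5 × 10^3 cells were seeded one day before treatment. Compound was given in 0.1% (v/v) DMSO for 96 h, then viability was read with Alamar Blue. IC50 came from a sigmoidal dose–response fit.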

[4] = test system: ERK1/2; test: In-lysate ERK1/2 pull down in competition with TCO-GDC-2; format: binding; details: HCT116 lysates; for Target engagement EC50 with TCO-GDC-2 probe (in words): apparently exaggerated
[5] = test system: pRSK in A375 cells; test: Quantification of pRSK by MSD, A375; format: cell-based; details: Homo sapiens, read-out: Pharmacodynamic IC50 (pRSK)
How it was run: as §1

[6] = biological target: T1, ERK2 (Homo sapiens, UniProt P28482); test: In-cell ERK1/2 pull down in competition with SCH-TCO, ERK2; format: cell-based
T1 sequence (P28482 whole entry): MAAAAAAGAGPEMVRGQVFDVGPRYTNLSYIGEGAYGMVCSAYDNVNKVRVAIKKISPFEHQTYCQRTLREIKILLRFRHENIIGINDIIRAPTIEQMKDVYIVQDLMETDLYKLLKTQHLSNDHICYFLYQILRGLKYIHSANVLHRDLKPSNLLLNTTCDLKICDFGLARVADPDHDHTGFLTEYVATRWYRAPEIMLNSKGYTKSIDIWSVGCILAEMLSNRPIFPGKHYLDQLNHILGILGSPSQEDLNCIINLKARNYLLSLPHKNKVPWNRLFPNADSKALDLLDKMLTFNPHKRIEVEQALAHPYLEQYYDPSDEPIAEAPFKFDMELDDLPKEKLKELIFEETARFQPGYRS

[7] = biological target: T1, ERK2; test: ITDR-CETSA in HCT116 cells, ERK2; format: cell-based
[8] = biological target: T1, ERK2; test: ERK2 bioassay; format: biochemical
[9] = biological target: T2, ERK1 (Homo sapiens, UniProt P27361); test: ITDR-CETSA in HCT116 cells, ERK1; format: cell-based
T2 sequence (P27361 whole entry): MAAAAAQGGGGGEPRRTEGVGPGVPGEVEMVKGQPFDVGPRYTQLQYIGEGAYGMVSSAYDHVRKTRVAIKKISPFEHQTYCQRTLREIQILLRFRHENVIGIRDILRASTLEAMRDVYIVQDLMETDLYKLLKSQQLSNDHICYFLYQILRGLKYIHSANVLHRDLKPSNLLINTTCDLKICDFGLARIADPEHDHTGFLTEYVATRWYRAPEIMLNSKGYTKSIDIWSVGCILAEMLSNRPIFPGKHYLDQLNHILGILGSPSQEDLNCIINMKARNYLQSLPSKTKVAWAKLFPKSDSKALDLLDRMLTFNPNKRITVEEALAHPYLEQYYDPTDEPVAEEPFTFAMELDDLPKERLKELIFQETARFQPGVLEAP

[10] = test system: ERK1/2; test: CETSA melting curves; format: cell-based; details: HCT116 cells and lysates; 10 μM inhibitor
How it was run: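 HCT116 cells in McCoy's 5A at 3 × 10^6 cells per mL got DMSO or 10 μM inhibitor for 1 h at 37 °C. Lysate arm: TG lysis buffer lysate with 10 μM inhibitor for 15 min at RT. Samples were heated 3 min at 12 temperatures (37–70 °C) and lysed by 3 freeze–thaw cycles. Soluble fraction (20 000g, 20 min) was immunoblotted for total ERK1/2 and quantified by densitometry into melting curves.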

[11] = biological target: T2, ERK1; test: In-cell ERK1/2 pull down in competition with SCH-TCO, ERK1; format: cell-based
[12] = test system: ERK1/2; details: published data for the untagged compound; cited from earlier work

Molecule | IC50 ([1]; HCT-116, 2 h) | IC50 ([1]; HCT-116, 7 h) | Difference between EC50 in A375 and HCT116 lysates [2] | IC50 [3] | Difference between EC50 in competition with TCO-GDC-2 as compared with SCH-TCO [4] | Target engagement EC50 with TCO-GDC-2 probe (in words) [4] | IC50 ([5]; A-375, 2 h) | IC50 ([5]; A-375, 7 h) | Suppression of pRSK ([1]; HCT116 cells) | EC50 [6] | EC50 [7] | IC50 ([5]; A-375, 4 h) | Bioassay % @ 0.003 μM ([8]; at 0.003 μM) | EC50 [9] | Effect on CETSA melting curves of ERK1/2 relative to DMSO control [10] | EC50 [11] | t1/2 (off-rate, published data) [12] | Difference between engagement of ERK1 and ERK2 ([7]; ITDR-CETSA in HCT116 cells, higher affinity for ERK2) | Inhibition of ERK2 (in words) [8] | IC50 ([8]; read-out: Bioassay IC50, geometric means)
Cn1nccc1Nc1nccc(-c2ccn([C@H](CO)c3ccc(Cl)c(F)c3)c(=O)c2)n1 [GDC-0994] | 140 nM | 110 nM | 2-3 fold | 1000 nM | ~2 fold | low nanomolar range | 170 nM | 130 nM |  |  |  |  |  |  |  |  |  |  |  | 
Cn1nccc1Nc1nccc(-c2cc3c(s2)C(C)(C)N(CCN2CCOCC2)C3=O)n1 [LY3214996] |  |  |  | 480 nM | ~2 fold | low nanomolar range |  |  | failed to show convincing suppression of pRSK | 770 nM | 330 nM | 2100 nM | 62% @ 0.003 μM (2) | 300 nM | temperature shift in the melting curves | 670 nM |  |  |  | 
O=C(Nc1ccc2[nH]nc(-c3ccncc3)c2c1)[C@@H]1CCN(CC(=O)N2CCN(c3ccc(-c4ncccn4)cc3)CC2)C1 [SCH772984] | 9 nM | 6 nM |  | 50 nM |  |  | 20 nM | 20 nM |  |  |  |  |  | 63 nM |  | 16 nM | 25 to 80 min | 4 fold |  | 
Biotin-PEG4-tetrazine [Biotin-PEG4-Tz] |  |  |  |  |  |  |  |  |  |  |  |  |  |  |  |  |  |  | does not appreciably inhibit ERK2 | 8100 nM
